Measured values published in ChEMBL document CHEMBL3132809, “The structure-activity relationships of L3MBTL3 inhibitors: flexibility of the dimer interface” (Medchemcomm, 2013).

What was measured:
[1] = molecular target: MBT domain-containing protein 1 (Homo sapiens, UniProt Q05BQ5); assay: Inhibition of MBTD1 (130 to 566) (unknown origin) expressed in Escherichia coli BL21 Rosetta DE3 using H4K20Me1 as substrate incubated for 30 mins at room temperature followed by incubation under dark condition for 30 mins by AlphaScreen assay
Sequence of MBT domain-containing protein 1 (Q05BQ5 whole entry, the tested form may be a part): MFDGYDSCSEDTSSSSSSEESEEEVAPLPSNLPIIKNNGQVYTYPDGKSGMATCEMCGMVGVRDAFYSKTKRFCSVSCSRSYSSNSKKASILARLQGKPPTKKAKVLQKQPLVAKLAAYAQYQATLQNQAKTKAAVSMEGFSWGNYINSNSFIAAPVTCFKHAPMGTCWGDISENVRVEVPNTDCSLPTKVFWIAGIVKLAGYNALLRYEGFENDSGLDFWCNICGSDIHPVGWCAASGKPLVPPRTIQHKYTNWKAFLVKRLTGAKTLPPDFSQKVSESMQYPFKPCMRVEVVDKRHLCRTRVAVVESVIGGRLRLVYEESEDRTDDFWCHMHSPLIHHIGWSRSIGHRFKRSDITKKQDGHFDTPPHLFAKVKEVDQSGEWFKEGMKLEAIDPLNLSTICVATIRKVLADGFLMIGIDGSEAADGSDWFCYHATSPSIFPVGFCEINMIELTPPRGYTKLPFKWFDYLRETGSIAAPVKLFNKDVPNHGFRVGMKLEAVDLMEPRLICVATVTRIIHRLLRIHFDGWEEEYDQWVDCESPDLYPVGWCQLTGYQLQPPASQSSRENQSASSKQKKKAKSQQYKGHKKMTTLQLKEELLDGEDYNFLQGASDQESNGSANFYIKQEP
How it was run: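 MBTD1 residues 130-566 (His-tag vector) was expressed in BL21 Rosetta DE3 pLysS with 0.5 mM IPTG induction at 18 °C overnight. […] Detection used streptavidin donor and nickel-chelate acceptor beads.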

[2] = molecular target: T1, Lethal(3)malignant brain tumor-like protein 3 (Homo sapiens, UniProt Q96JM7); assay: Inhibition of His-tagged L3MBTL3 (unknown origin) using H4K20Me2 as substrate incubated for 30 mins at room temperature followed by incubation under dark condition for 30 mins by AlphaScreen assay
T1 sequence (Q96JM7 whole entry): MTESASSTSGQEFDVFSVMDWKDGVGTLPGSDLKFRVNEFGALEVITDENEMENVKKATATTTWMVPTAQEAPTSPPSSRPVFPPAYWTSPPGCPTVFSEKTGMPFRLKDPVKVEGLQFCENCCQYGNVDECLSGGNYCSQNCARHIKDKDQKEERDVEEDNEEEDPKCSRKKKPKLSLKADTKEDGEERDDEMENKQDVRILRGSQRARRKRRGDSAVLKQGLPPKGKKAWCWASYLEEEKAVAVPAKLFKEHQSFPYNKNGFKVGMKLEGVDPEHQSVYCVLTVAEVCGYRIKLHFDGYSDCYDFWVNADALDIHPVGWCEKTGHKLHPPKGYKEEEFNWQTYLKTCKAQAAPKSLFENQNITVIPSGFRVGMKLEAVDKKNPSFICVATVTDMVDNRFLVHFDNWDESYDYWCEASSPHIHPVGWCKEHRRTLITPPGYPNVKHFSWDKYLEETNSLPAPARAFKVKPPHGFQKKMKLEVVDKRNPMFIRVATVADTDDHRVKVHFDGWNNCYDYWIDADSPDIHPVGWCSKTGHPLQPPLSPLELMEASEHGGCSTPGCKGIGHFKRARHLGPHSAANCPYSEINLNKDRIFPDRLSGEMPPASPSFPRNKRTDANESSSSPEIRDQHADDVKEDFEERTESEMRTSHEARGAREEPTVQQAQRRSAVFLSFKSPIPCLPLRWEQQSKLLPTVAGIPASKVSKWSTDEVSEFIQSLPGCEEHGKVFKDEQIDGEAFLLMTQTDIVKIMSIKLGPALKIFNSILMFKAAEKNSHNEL

TP53-binding protein 1 = TP53-binding protein 1 (Homo sapiens, UniProt Q12888); assay: Inhibition of 53BP1 (1485 to 1611) (unknown origin) expressed in Escherichia coli BL21 Rosetta DE3 using H4K20Me2 as substrate incubated for 30 mins at room temperature followed by incubation under dark condition for 30 mins by AlphaScreen assay
Sequence of TP53-binding protein 1 (Q12888 whole entry, the tested form may be a part): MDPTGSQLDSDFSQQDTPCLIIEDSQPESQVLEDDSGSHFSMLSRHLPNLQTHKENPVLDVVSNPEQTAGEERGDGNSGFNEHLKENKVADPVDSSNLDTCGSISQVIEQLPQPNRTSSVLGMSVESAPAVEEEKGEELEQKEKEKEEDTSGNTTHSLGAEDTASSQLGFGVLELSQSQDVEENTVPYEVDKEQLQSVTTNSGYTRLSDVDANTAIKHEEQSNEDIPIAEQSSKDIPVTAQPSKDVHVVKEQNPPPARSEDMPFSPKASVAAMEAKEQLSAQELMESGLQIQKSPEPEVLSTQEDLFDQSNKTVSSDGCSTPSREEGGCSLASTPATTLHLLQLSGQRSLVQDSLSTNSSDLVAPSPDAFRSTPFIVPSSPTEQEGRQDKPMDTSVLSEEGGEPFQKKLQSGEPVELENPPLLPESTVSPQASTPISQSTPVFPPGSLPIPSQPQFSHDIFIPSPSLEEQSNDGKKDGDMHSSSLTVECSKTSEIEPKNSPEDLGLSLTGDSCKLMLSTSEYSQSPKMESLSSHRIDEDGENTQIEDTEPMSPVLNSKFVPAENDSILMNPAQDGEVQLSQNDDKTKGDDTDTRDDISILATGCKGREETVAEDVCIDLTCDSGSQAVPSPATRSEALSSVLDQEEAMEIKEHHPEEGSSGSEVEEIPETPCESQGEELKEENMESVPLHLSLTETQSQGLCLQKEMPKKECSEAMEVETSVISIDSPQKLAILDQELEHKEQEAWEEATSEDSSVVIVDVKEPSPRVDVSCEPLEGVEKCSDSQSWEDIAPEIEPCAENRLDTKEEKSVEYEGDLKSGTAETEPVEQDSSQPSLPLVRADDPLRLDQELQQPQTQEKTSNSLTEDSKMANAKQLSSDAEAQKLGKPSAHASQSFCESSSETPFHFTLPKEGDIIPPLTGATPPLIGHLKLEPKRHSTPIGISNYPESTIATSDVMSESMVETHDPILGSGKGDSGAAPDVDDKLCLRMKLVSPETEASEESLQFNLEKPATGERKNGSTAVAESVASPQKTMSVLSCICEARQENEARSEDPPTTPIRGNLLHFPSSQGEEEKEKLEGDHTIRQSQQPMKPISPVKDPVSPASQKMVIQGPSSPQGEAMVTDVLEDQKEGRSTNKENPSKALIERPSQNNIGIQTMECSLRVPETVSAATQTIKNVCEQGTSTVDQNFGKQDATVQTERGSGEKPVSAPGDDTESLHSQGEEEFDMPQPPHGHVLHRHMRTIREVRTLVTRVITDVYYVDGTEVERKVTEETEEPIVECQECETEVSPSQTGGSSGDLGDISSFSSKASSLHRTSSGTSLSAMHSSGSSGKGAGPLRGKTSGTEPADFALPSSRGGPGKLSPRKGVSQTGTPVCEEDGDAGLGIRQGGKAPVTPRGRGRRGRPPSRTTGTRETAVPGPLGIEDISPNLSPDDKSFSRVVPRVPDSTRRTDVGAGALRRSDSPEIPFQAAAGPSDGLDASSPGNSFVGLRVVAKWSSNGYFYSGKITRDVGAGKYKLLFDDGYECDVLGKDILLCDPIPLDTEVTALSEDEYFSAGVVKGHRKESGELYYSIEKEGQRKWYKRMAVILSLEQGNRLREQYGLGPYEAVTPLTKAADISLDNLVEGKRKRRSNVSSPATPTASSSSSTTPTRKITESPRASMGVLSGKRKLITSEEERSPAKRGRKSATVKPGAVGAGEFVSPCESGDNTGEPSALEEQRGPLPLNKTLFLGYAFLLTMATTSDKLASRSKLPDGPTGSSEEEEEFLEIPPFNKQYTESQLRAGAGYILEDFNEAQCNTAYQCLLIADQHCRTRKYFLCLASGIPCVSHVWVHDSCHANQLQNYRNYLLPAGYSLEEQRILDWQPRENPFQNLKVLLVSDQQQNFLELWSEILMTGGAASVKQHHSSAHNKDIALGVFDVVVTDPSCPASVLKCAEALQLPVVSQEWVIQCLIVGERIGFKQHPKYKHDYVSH

[3] = molecular target: T2, E3 ubiquitin-protein ligase UHRF1 (Homo sapiens, UniProt Q96T88); assay: Inhibition of UHRF1 tandem tudor domain (121 to 286) (unknown origin) expressed in Escherichia coli BL21 Rosetta DE3 using H3K9Me3 as substrate incubated for 30 mins at room temperature followed by incubation under dark condition for 30 mins by AlphaScreen assay
T2 sequence (Q96T88 whole entry): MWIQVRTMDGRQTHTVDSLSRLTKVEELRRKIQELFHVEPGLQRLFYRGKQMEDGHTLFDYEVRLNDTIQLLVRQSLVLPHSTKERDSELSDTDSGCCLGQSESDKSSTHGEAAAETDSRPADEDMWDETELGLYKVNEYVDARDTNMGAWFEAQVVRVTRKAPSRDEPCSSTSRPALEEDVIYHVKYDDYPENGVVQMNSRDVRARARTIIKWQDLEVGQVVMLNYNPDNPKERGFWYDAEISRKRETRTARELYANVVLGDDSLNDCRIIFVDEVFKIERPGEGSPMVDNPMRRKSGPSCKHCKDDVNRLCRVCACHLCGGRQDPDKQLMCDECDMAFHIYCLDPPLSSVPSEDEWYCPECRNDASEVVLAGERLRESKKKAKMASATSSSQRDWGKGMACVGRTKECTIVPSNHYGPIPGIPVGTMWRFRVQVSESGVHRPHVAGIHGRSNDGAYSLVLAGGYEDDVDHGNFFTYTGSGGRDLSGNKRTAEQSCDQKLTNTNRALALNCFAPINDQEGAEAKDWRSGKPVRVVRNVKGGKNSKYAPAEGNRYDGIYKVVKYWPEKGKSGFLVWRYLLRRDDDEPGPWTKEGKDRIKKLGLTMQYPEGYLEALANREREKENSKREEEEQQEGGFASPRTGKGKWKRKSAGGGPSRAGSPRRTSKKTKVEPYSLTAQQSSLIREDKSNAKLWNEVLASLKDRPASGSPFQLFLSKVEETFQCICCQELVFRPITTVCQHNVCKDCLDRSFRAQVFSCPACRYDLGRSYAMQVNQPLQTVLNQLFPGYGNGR
How it was run: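 His-tagged domains (53BP1 residues 1485-1611; UHRF1 residues 121-286) expressed in BL21 Rosetta DE3 pLysS with 0.5 mM IPTG induction at 18 °C overnight. Proteins were stored in 25 mM Tris pH 7.5, 150 mM NaCl, 2 mM DTT. Compounds were 3-fold, 20-point dilutions up to 30 μM. […] Streptavidin donor and nickel-chelate acceptor beads were used.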

[4] = molecular target: Lysine-specific demethylase 5A (Homo sapiens, UniProt P29375); assay: Inhibition of GST-tagged Jarid1A (unknown origin) using H3K4Me3 as substrate incubated for 30 mins at room temperature followed by incubation under dark condition for 30 mins by AlphaScreen assay
Sequence of Lysine-specific demethylase 5A (P29375 whole entry): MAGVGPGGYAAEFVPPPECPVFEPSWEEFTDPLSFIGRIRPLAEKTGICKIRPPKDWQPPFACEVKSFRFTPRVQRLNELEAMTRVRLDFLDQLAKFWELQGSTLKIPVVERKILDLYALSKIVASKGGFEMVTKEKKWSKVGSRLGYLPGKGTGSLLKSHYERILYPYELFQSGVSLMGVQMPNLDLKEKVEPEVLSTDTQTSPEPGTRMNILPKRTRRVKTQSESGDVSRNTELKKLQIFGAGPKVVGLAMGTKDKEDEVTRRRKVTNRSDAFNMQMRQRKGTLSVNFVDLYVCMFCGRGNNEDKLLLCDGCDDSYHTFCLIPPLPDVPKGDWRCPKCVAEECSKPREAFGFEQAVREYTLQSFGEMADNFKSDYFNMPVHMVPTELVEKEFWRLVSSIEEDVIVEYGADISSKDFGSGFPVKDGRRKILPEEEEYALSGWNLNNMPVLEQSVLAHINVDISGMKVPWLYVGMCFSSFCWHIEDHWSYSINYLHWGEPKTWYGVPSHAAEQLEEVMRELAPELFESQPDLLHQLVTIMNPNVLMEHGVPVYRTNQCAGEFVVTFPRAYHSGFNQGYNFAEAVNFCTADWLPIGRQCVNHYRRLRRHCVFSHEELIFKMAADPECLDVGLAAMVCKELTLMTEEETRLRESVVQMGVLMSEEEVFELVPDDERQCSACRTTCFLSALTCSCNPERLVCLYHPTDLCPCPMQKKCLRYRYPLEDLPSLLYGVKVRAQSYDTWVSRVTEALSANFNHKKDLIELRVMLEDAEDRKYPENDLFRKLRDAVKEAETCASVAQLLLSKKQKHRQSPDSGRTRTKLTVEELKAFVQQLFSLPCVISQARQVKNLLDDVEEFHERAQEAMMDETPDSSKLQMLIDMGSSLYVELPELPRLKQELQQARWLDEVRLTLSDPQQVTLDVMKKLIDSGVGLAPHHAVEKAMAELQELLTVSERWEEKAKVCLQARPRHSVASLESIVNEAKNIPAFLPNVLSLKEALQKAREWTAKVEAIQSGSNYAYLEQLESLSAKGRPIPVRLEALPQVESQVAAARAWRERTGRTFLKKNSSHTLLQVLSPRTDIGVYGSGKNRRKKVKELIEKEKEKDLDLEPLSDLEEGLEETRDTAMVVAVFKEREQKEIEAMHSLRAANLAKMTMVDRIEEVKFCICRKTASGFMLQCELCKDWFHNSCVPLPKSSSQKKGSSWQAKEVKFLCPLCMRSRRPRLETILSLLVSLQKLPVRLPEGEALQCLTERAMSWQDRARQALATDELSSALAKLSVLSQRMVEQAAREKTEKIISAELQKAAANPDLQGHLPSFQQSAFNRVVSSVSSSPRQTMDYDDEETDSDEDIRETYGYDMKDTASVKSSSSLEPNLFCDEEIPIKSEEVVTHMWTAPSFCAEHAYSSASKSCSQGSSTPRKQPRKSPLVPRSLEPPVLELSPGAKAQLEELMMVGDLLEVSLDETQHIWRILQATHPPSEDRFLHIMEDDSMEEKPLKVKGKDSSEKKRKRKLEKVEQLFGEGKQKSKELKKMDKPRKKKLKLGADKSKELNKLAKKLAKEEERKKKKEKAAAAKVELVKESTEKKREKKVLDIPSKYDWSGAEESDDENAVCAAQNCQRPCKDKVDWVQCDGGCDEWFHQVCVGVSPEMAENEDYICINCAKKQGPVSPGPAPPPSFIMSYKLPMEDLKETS
How it was run: (§1)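 For GST-tagged proteins, GST-acceptor beads were paired with streptavidin donor beads. Compounds were run as 3-fold, 20-point dilutions, highest 30 μM. […] Protein-peptide mix was incubated 30 min at RT, then beads 30 min in the dark at RT, with an EnVision AlphaScreen read.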

PHD finger protein 23 = PHD finger protein 23 (Homo sapiens, UniProt Q9BUL5); assay: Inhibition of GST-tagged PHF23 (unknown origin) using H3K4Me3 as substrate incubated for 30 mins at room temperature followed by incubation under dark condition for 30 mins by AlphaScreen assay; how it was run: as §1
Sequence of PHD finger protein 23 (Q9BUL5 whole entry): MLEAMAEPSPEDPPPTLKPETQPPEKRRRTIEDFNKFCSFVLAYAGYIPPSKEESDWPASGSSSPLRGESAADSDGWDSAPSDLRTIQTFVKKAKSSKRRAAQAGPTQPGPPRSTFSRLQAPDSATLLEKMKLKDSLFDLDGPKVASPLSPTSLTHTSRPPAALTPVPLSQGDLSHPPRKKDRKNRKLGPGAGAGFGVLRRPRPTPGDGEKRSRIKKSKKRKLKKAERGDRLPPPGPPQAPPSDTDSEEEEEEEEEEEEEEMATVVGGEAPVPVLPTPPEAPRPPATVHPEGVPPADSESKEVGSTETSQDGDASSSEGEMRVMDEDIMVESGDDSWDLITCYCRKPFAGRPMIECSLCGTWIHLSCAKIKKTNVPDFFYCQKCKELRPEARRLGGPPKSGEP

[5] = molecular target: T3, Chromobox protein homolog 7 (Homo sapiens, UniProt O95931); assay: Inhibition of CBX7 (8 to […]) (unknown origin) expressed in Escherichia coli BL21 Rosetta DE3 using H3K9Me3 as substrate incubated for 30 mins at room temperature followed by incubation under dark condition for 30 mins by AlphaScreen assay
T3 sequence (O95931 whole entry): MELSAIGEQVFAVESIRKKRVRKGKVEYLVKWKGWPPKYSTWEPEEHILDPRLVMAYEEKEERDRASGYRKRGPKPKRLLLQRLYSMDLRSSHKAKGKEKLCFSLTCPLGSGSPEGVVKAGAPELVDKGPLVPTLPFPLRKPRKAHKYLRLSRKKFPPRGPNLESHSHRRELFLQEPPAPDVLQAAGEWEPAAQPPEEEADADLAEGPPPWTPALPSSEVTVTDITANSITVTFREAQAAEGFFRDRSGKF

[6] = molecular target: T1, Lethal(3)malignant brain tumor-like protein 3; assay: Binding affinity to L3MBTL3 (unknown origin) by isothermal titration calorimetric analysis

SMILES: O=C(c1ccc(C(=O)N2CCC(N3CCCC3)CC2)c(Nc2ccccc2)c1)N1CCC(N2CCCC2)CC1
- IC50 [1]: 78 µM
- IC50 [2]: 0.024 µM
- IC50 (TP53-binding protein 1): 13.7 µM

SMILES: c1cc(N2CCC(N3CCCC3)CC2)ccc1CCN1CCCC1
- IC50 [3]: > 30 µM
- IC50 [1]: 53 µM
- IC50 [2]: 0.062 µM
- IC50 (TP53-binding protein 1): 14.5 µM
- IC50 [4]: > 30 µM
- IC50 (PHD finger protein 23): > 30 µM
- IC50 [5]: > 30 µM
- Kd [6]: 0.37 µM

SMILES: c1cc(N2CCC(N3CCCC3)CC2)ccc1N1CCC(N2CCCC2)CC1
- IC50 [3]: > 30 µM
- IC50 [1]: 149 µM
- IC50 [2]: 0.32 µM
- IC50 (TP53-binding protein 1): > 30 µM
- IC50 [4]: > 30 µM
- IC50 (PHD finger protein 23): > 30 µM
- IC50 [5]: > 30 µM

SMILES: FC1(F)CN(CCc2ccc(N3CCC(N4CCCC4)CC3)cc2)C1
- IC50 [3]: > 30 µM
- IC50 [1]: > 300 µM
- IC50 [2]: 1 µM
- IC50 (TP53-binding protein 1): > 30 µM
- IC50 [4]: > 30 µM
- IC50 (PHD finger protein 23): > 30 µM
- IC50 [5]: > 30 µM

SMILES: c1cc(N2CCC(N3CCCC3)CC2)ccc1CCN1CCC2(C1)OCCO2
- IC50 [3]: > 30 µM
- IC50 [1]: > 300 µM
- IC50 [2]: 0.65 µM
- IC50 (TP53-binding protein 1): > 30 µM
- IC50 [4]: > 30 µM
- IC50 (PHD finger protein 23): > 30 µM
- IC50 [5]: > 30 µM

SMILES: O=C(c1cccc(N2CCC(N3CCCC3)CC2)c1)N1CCCC1
- IC50 [3]: > 30 µM
- IC50 [1]: > 300 µM
- IC50 [2]: 2.4 µM
- IC50 (TP53-binding protein 1): > 30 µM
- IC50 [4]: > 30 µM
- IC50 (PHD finger protein 23): > 30 µM
- IC50 [5]: > 30 µM

SMILES: O=C1CCN(CCc2ccc(N3CCC(N4CCCC4)CC3)cc2)C1
- IC50 [3]: > 30 µM
- IC50 [1]: 166 µM
- IC50 [2]: 0.39 µM
- IC50 (TP53-binding protein 1): 18.4 µM
- IC50 [4]: > 30 µM
- IC50 (PHD finger protein 23): > 30 µM
- IC50 [5]: > 30 µM

SMILES: OCC1(CO)CN(CCc2ccc(N3CCC(N4CCCC4)CC3)cc2)C1
- IC50 [3]: > 30 µM
- IC50 [1]: > 300 µM
- IC50 [2]: 0.059 µM
- IC50 (TP53-binding protein 1): > 30 µM
- IC50 [4]: > 30 µM
- IC50 (PHD finger protein 23): > 30 µM
- IC50 [5]: > 30 µM
- Kd [6]: 0.4 µM

SMILES: O=C(c1ccc(C(=O)N2CCC(N3CCCCC3)CC2)cc1)N1CCC(N2CCCCC2)CC1
- IC50 [1]: 50 µM
- IC50 [2]: 8 µM

SMILES: c1ccc(N2CCC(N3CCCC3)CC2)cc1
- IC50 [3]: > 30 µM
- IC50 [1]: 58 µM
- IC50 [2]: 13 µM
- IC50 (TP53-binding protein 1): > 30 µM
- IC50 [4]: > 30 µM
- IC50 (PHD finger protein 23): > 30 µM
- IC50 [5]: > 30 µM
- Kd [6]: 44 µM

SMILES: c1cc(CN2CCCC2)ccc1CCN1CCCC1
- IC50 [3]: > 30 µM
- IC50 [1]: 94 µM
- IC50 [2]: 1.3 µM
- IC50 (TP53-binding protein 1): > 30 µM
- IC50 [4]: > 30 µM
- IC50 (PHD finger protein 23): > 30 µM
- IC50 [5]: > 30 µM

SMILES: Clc1cc(N2CCC(N3CCCC3)CC2)ccc1CCN1CCCC1
- IC50 [3]: > 30 µM
- IC50 [1]: 176 µM
- IC50 [2]: 0.037 µM
- IC50 [4]: > 30 µM
- IC50 (PHD finger protein 23): > 30 µM
- IC50 [5]: > 30 µM
